Bioassay records (PubChem)
JNK3 inh – inhibitors of human JNK3 kinase | P53779 | purified JNK3 kinase activity, HTS | inhibition, % at 8 µM | 60,000 compounds, 0.61% hits; in the data active = inhibition above about 17%;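 note: 0% = DMSO and 100% = reference inhibitor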
S1P3 ag – S1P3 (human) receptor agonism; activation, % at 4.5 µM; 60,000 compounds, 0.1% hits; S1P3 NFAT-BLA reporter cells, FRET ratio; relative to 1 µM S1P, basal subtracted;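 active = activation above the screen-wide mean plus 3 SD, cut at about 4.5% in these data, passing the limit was not always enough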
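material = human S1P3 NFAT-BLA reporter CHO cells | schedule = 4 h compound at 37 °C, 2 h substrate at RT | measured by = fluorescent BLA substrate, ex 405 nm, em 460/535 nm ratio | controls = 1 µM S1P reference | replication = primary once, confirmation triplicate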
Jurkat tox 60K – cytotoxic compounds reducing Jurkat cell viability. Jurkat E6.1 viability, ATP luminescence, 48 h. inhibition, % at 4 µM. 56,000 compounds, 1.2% hits;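 active = inhibition above the mean inhibition of all tested compounds plus 3 SD, cut at about 28% in these data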
S1P1 ag pot – agonists and agonism potentiators of human S1P1 receptor | P21453 | S1P1 CRE-bla cells, forskolin, beta-lactamase FRET, potentiator mode; S1P1 agonist co-added at EC20, 2 nM; 100% = saturating reference agonist, 0% = basal | activation, % at 9.5 µM | 56,000 compounds, 0.57% hits;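 active = activation above a cutoff set at the mean activation of all tested compounds plus 3 SD, cut at about 54% in these data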;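 note: forskolin at 4 µM as EC80 and the EC20 agonist is SEW2871; 100% = SEW2871 at its EC100 plus forskolin at EC80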
M1 antagonist – antagonists of rat M1 muscarinic receptor; P08482; CHO-M1 cells, Fluo-4 calcium, ACh EC80 antagonist mode; stronger effect = lower value; B-score at 10 µM; 64,000 compounds, 3.4% hits; AID 628;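 active = calcium fluorescence response, raw or row-and-column corrected B-score, differing from the plate sample mean either way at a set confidence level, mostly lower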
M1 agonist – agonists of M1 muscarinic receptor. B-score at 10 µM. 64,000 compounds, 3% hits. CHO-M1 cells, Fluo-4 calcium fluorescence, agonist mode; stronger effect = higher value. AID 626;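 active = fluorescence rise, raw or as B-score row- and column-corrected plate score, outside the 99.7% band of its plate's samples, either direction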
M1 ag confirm – rat M1 muscarinic agonism, confirmation. CHO-M1 cells, Fluo-4 calcium fluorescence, agonist mode; actives lie on both sides. 1,700 compounds, 19% hits. fluorescence change (max-min) at 10 µM. shares compounds with M1 agonist. AID 1488;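 active = fluorescence change differs from the solvent-only DMSO control mean at a set confidence level in both duplicate runs; inconclusive = differs from solvent-only control mean in just one of two runs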;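 note: an EC20 dose of acetylcholine follows compound addition during the same imaging run; raw fluorescence intensity difference in instrument units with no normalization to controls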
M4 ag counter – counter-screen for M1 agonists: activity at rat M4 receptor; fluorescence change (max-min) at 10 µM; shares compounds with M1 agonist; CHO M4/Gqi5 cells, Fluo-4 calcium fluorescence, agonist mode; actives lie on both sides; AID 1741; 1,700 compounds, 9% hits;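 active = fluorescence change differing from the plate's solvent-only control wells at 99.7% confidence in both duplicates, whether higher or lower; inconclusive = differs from solvent controls in only one of two duplicates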
Target sequence (P08485 whole entry, looked up): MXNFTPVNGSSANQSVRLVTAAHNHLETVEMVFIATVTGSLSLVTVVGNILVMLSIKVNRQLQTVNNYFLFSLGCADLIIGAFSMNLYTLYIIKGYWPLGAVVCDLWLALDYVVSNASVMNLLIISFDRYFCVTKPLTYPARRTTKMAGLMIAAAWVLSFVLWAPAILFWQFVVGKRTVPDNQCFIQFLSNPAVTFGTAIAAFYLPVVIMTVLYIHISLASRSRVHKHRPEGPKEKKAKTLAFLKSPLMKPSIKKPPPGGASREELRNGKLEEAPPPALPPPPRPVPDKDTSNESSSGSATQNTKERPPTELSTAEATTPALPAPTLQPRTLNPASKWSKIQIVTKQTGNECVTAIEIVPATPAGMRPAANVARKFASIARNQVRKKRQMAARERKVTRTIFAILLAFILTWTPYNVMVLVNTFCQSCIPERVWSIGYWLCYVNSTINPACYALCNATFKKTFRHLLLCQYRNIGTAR
Starred values were filed as active, the others as inactive; u = inconclusive; x = no result shown. An excerpt weighted towards active compounds, which were near 7.4% of everything screened.

SMILES	JNK3 inh	S1P3 ag	Jurkat tox 60K	S1P1 ag pot	M1 antagonist	M1 agonist	M1 ag confirm	M4 ag counter
O=C(O)c1ccccc1S(=O)(=O)c1ccccc1CO	-6	0	-3	-3	-0.0056	8*	-12	-45
c1ccc(N2CCN(c3nc4ccccc4n4nnnc34)CC2)cc1	3	-1	7	-9	0.11	17*	u	u
Cc1nc2nc(-c3cccs3)cn2nc1C	4	0	9	29	0.54	100*	1066*	1014*
C=C1c2cc(OC)ccc2NC(=O)N1CC	0	-4	x	-5	0.069	8.2*	71*	11
Cc1sc2nc3ccc(N4CCCC4)nn3c(=O)c2c1C	-3	-1	15	20	-0.56	6.6*	-8.3	-46
CCC(C)[C@H](NC(=O)NCC1CCCO1)C(=O)OC (stereo partly drawn)	1	-1	0	-14	1	5*	-1.9	-9.1
O=C(NCc1ccccc1)c1cccc(NC(=O)c2ccco2)c1	x	x	x	x	-0.23	0.058	x	x
O=C(Cn1cccc1)NCc1cccs1	-6	0	-2	-13	-0.075	-0.22	x	x
Nc1nnc(N2CCCCC2)s1	-5	0	5	-20	0.47	-0.11	x	x
O=C(NCC(c1cccnc1)N1CCN(c2ccc(F)cc2)CC1)c1cccc(Cl)c1 (stereo not drawn)	1	-2	5	-7	-1.3	5.8*	u	-51
COCCNC(=O)C(C)N(c1ccc(Oc2ccccc2)cc1)S(C)(=O)=O (stereo not drawn)	-3	0	1	x	-0.13	0.0089	x	x
OCC#CCSc1nnc(-c2ccncc2)o1	-10	-2	0	-6	-2.2	-0.0047	x	x
CC(=O)c1c(C)[nH]c(C(=O)CSc2nc3ccccc3c(=O)n2CCCN2CCOCC2)c1C	5	1	3	-9	-0.28	2.5	x	x
N#CC(c1nc2ccccc2nc1N1CCCC1)S(=O)(=O)c1ccccc1 (stereo not drawn)	x	x	x	x	-0.23	4*	36	34
CCN(CC)S(=O)(=O)c1ccc(S(=O)(=O)Nc2ccc(C(=O)N3CCCC3)cc2)cc1	0	-1	8	13	0.88	2.2*	-9.5	-30
CCOc1ccc(C2C=C(c3ccccc3)Nc3ncnn32)cc1 (stereo not drawn)	3	-2	x	-3	-2.3	25*	202*	150
CCOC(=O)Cc1csc(SCC(=O)c2c(N)n(CC(C)C)c(=O)n(C)c2=O)n1	0	-1	24	18	-2.9*	8.9*	-2.6	14
CC(C)OC(=O)c1nn2c(C(F)(F)F)cc(-c3ccc(Br)o3)nc2c1Br	2	-2	x	8	-0.0099	9.7*	x	x
Cc1nnc(NC(=O)c2ccc(S(=O)(=O)N(C)Cc3ccccc3)cc2)o1	6	0	11	8	-2	0.064	x	x
CCn1c(SCC(=O)Nc2nc(C)c(C(=O)OC)s2)nnc1C(C)C	-6	1	-5	8	0.33	0.86	x	x
O=C1N/C(=C\c2ccccc2)c2ccccc21	6	0	81*	-18	-0.19	0.26	x	x
COc1ccc(-c2nnc(SCc3ccccc3F)o2)cc1OC	2	1	7	42	-0.82	0.17	x	x
CCCCC(CC)C(=O)NCCCN1CCN(CCCNC(=O)C(CC)CCCC)CC1 (stereo not drawn)	3	-1	-10	x	-0.093	1.9	x	x
CC(C)COc1ccc(-c2nnc(-c3ccncc3)o2)cc1	-1	-1	3	47	-0.016	-1.4	x	x
COC(=O)/C=c1/s/c(=C(/C#N)C(=O)N2CCCCC2)n(-c2ccccc2)c1=O	-6	-3	x	-2	0.07	0.047	x	x
SMILES	JNK3 inh	S1P3 ag	Jurkat tox 60K	S1P1 ag pot	M1 antagonist	M1 agonist	M1 ag confirm	M4 ag counter
CNC(=O)c1ccc(-c2sc3nc(N4CCOCC4)c4c(c3c2N)CCCC4)o1	-17	0	-2	x	-1.1	5.8*	-3.7	-69*
COc1cccc2c1OC1(C)CC2NC(=O)N1c1cccc(C(=O)Nc2ccc3c(c2)OCCO3)c1 (stereo not drawn)	x	x	x	x	0.45	7.8*	-16	u
CCOC(=O)c1c(NC(=O)CSc2nnc(-c3cccnc3)n2Cc2ccco2)sc(C)c1C	8	1	4	-41	-0.064	-1.5	x	x
NCCCCCNC(=O)/C=N\O	-3	0	-7	-13	-0.22	-0.7	x	x
O=C(c1ccco1)N1CCN(/C(=N/S(=O)(=O)c2cccs2)c2ccccc2Cl)CC1	-1	0	-5	4	-0.19	-0.32	x	x
O=C(Nc1ccc(S(=O)(=O)N2CCCCC2)cc1)c1ccncc1	1	-1	14	4	-0.55	-2.9*	-22*	-72*
CCOC(=O)c1c(C)[nH]c(C=Nc2ccccc2)c1O	1	0	6	-1	-0.98	-2.2*	-20	-33
CCOC(=O)Nc1ccc2c(c1)N(C(=O)N(CC)CC)c1ccccc1CC2	x	x	x	x	-0.3	-0.17	x	x
CCN1C(=O)/C(=C2/SC(C)=C(C)N2CC)SC1=S	-14	-1	0	0	-1	3.2*	-5.1	20
COc1ccc(CCNC(=O)CSc2nnnn2-c2ccccc2)cc1	1	-2	-2	-5	-0.0074	0.19	x	x
Cc1ccc(S(=O)(=O)NC2=NCN(CCN3CCOCC3)CN2)cc1	1	-1	-2	-20	0.2	0.014	x	x
CCOC(=O)CC(=O)CSc1nc2c(c(C)c1C#N)CCC2	2	0	-5	1	-1.2	-2.9*	-8	-27
CN(C)CCCN(C(=O)c1cccs1)c1nc(-c2ccccc2)cs1	3	0	-4	-17	-8.7*	14*	27	-24
CC(=O)c1cccc(-n2nnnc2SCC(=O)Nc2cccc(NC(=O)c3ccco3)c2)c1	12	-1	5	9	-0.13	3.6*	-28	u
COc1ccc(N2C(=O)CCC(C(=O)N3CCCCCC3)C2c2ccc(OC)c(OC)c2)cc1 (stereo not drawn)	x	x	x	x	-0.47	2.5	x	x
CNC(=O)c1ccsc1NC(=O)c1ccc(Cl)s1	3	-1	1	0	-0.027	0.61	x	x
CCOC(=O)Nc1ccccc1C(=O)N1CCOCC1	5	0	5	-12	x	x	x	x
COc1ccc2ccccc2c1/C=N/O	0	-1	0	9	-1.3	5.6*	u	-71*
